Assay outcomes deposited in PubChem by The Scripps Research Institute Molecular Screening Center.
ABHD4 inh = inhibitors of mouse ABHD4; purified mABHD4, FP-Rh probe fluorescence polarization; inhibition, % at 8.92 µM; 370,000 compounds, 0.54% hits;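 active = inhibition exceeding the mean over every tested compound plus 3 SD, cut at about 30% in these data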;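 also: 0% = plate median of compound wells and 100% = S159A mutant with DMSO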
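Assay system: wild-type mouse ABHD4 protein; compound: single nominal dose of 8.92 µM, 0.89% DMSO final; schedule: 45 min + 60 min at 25 °C; measured by: FP readout, ex 525 nm / em 598 nm; evaluation: % inhibition of FP-Rh probe binding versus controls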
PAD4 FP inh = PAD4 (human) enzyme inhibition | inhibition, % at 6.36 µM | Q9UM07 | recombinant PAD4, RCA probe fluorescence polarization | 330,000 compounds, 0.41% hits;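 active = percent inhibition above a cutoff equal to the mean of all tested compounds plus 3 SD, cut at about 15% in these data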;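 also: 0% = PAD4 with RCA probe and DMSO and 100% = probe without PAD4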
Target sequence (Q9UM07 whole entry, looked up): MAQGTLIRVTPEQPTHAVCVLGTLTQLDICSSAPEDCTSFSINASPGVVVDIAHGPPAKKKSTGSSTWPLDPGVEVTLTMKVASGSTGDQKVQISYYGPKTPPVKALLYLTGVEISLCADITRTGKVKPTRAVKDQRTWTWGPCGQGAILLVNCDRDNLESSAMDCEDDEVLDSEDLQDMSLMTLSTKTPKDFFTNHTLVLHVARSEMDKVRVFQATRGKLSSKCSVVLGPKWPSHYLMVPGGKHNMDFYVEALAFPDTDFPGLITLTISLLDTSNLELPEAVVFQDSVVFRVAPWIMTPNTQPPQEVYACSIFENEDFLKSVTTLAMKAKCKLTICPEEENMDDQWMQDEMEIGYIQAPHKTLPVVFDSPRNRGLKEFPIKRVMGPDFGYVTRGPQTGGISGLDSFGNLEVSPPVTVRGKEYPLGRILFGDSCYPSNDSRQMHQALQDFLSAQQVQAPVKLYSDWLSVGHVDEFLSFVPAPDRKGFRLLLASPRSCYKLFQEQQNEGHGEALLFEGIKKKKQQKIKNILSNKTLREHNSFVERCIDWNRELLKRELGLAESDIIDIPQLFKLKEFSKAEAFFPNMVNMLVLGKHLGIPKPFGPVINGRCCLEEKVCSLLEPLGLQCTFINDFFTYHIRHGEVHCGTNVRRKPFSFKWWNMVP
TDP2 inh = TDP2 (human) inhibition, absorbance primary screen; O95551; recombinant TDP2, T5PNP hydrolysis, p-nitrophenol absorbance 415 nm; inhibition, % at 12.8 µM; 370,000 compounds, 0.34% hits;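 active = inhibition above the mean of all tested compounds plus 3 SD, set per campaign, cut at about 25% in these data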;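 also: 0% = DMSO with enzyme and 100% = buffer with substrate but no TDP2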
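Incubation: 2 h at 37 °C; Test system: recombinant human TDP2; Quantity: enzyme 120 nM; Read-out basis: percent inhibition; Medium: 50 mM Tris-HCl pH 7.5 with Mg2+, KCl, DTT, BSA; Repeats: single replicate; Compound: 12.8 µM single point, 1% DMSO; Signal: epi absorbance; Reagent: 5 mM T5PNP chromogenic substrate; Benchmarks: no-enzyme high, DMSO-plus-enzyme low.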
TCR CD3 inh = human TCR-CD3 binding inhibition; 360,000 compounds, 0.37% hits; TAMRA-labeled TCR probe fluorescence, biochemical; inhibition, % at 9.4 µM; in the data active = inhibition above about 19%;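 also: recombinant mutant TCR 2C K166C tagged with TAMRA read by polarization; 0% = receptor in buffer alone and 100% = receptor with positive control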
HTRA1 inhibitor = blocks human HTRA1 serine peptidase | AID 504803 | inhibition, % at 5.96 µM | Q92743 | 340,000 compounds, 0.5% hits | recombinant HTRA1, FP-rhodamine activity-based probe, fluorescence polarization; in the data active = inhibition above about 36%;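 also: 0% = enzyme with DMSO and 100% = wells lacking enzyme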
SIAE inh = inhibitors of human sialic acid acetylesterase SIAE. AID 1053197. 370,000 compounds, 0.69% hits. inhibition, % at 9.66 µM. SIAE FP-Rh probe binding, fluorescence polarization. Q9HAT2;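 active = inhibition above a cutoff: mean of compounds within the control limits plus 3 SD of those, cut at about 17% in these data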;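 also: 0% = plate median of compound wells and 100% = probe without SIAE protein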
HTRA1 conf = confirmation of human HTRA1 inhibitors. 1,600 compounds, 66% hits. AID 540248. recombinant HTRA1, FP-rhodamine activity-based probe, fluorescence polarization. shares compounds with HTRA1 inhibitor. inhibition, % at 5.96 µM;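 active = mean inhibition over three repeats above a set limit taken from the earlier primary screen, cut at about 37% in these data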;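 also: 0% = HTRA1 with DMSO and 100% = wells lacking HTRA1; inhibitors block probe binding so polarization drops and inhibition rises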
Active calls of the source: *; . = no result shown. In the library only some 2% were active in any assay of this set; here they are far more common.

SMILES	ABHD4 inh	PAD4 FP inh	TDP2 inh	TCR CD3 inh	HTRA1 inhibitor	SIAE inh	HTRA1 conf
COCC(=O)Nc1ccc(Nc2ccccc2)cc1	0.2	-9.4	4.6	0.9	46.8*	7.5	40.3*
Cc1ccnc(Nc2nc(-c3ccc(O)cc3O)cs2)c1	19.0	-1.2	-17.3	8.1	37.0*	10.1	44.4*
CSc1cccc(CNC(=O)C2CCC(=O)N(CCCN3CCCC3=O)C2)c1 (centres undefined)	0.4	-2.7	5.1	8.1	-0.9	3.7	.
Cc1cccc2sc(NNC(=O)c3ccc(S(=O)(=O)N4CCCC(C)C4)cc3)nc12 (centres undefined)	20.7	2.2	-0.2	-2.9	45.1*	15.6	41.4*
CCC(=O)N1CCc2cc(S(=O)(=O)NC(Cc3ccccc3)C(=O)O)ccc21 (centres undefined)	-3.3	-3.6	-8.3	-0.7	1.6	0.6	.
O=C(Nc1ccc(OC(F)F)cc1)c1cc[n+]([O-])cc1	-6.1	-5.0	-16.1	-2.8	-3.0	5.0	.
COc1cc(/C=N/NC(=O)c2cc3ccccc3cc2O)ccc1OCCN1CCCCC1	28.6	-5.6	-8.2	1.0	48.2*	10.8	25.4
COC(=O)[C@]12C[C@H](CC(=O)NCCc3ccccc3OC)C(=O)N(Cc3ccccc3)C1=C[C@H](C1CCCC1)O[C@@H]2C	-5.9	.	2.6	6.5	.	-1.9	.
CCOC(=O)COc1ccc(C(C)c2ccc(NC(=O)OC(C)(C)C)cc2)cc1 (centres undefined)	2.6	.	5.5	.	.	-0.9	.
N#CCc1ccc(OC[C@@H](O)CN2CCC(C(O)(c3ccccc3)c3ccccc3)CC2)cc1	5.1	.	-6.8	.	.	0.3	.
O=C1CS/C(=C/C(=O)c2ccccc2)N1	1.4	-4.9	-0.7	-2.9	2.7	-9.2	.
CN=c1scc(-c2ccco2)n1/N=C/c1ccc(O)c(O)c1	39.7*	.	-8.5	15.4	73.5*	-2.3	72.6*
CC1Cc2nc(SCC(=O)c3ccccc3)n(Cc3ccccc3)c(=O)c2S1 (centres undefined)	-19.0	1.2	3.4	-0.3	-35.1	0.2	.
CCCCCCCCC/C(=N\O)c1ccccn1	-5.1	-1.4	15.6	1.7	66.4*	-6.3	66.0*
Oc1ccc(N=Nc2ccc3c(c2)OCCO3)c2ncccc12	23.1	-4.4	-9.6	2.0	57.9*	14.2	61.0*
COc1ccc(/C=C/C(=O)Nc2cccc(S(=O)(=O)N3CCCC3)c2)cc1OC	-25.3	-11.8	1.7	-2.6	-17.1	-16.0	.
CCN(CC)c1ccc(N)cc1	.	-51.4	.	.	44.4*	.	65.7*
CC(C)[C@H](Nc1ccc(C(F)(F)F)cc1[N+](=O)[O-])C(=O)O	-3.0	-4.0	8.6	5.6	2.0	-3.0	.
Nc1sc2c(c1C(=O)NC1CC1)CCCC2	13.0	-2.5	-12.7	7.6	46.9*	7.5	7.6
CN(Cc1ccccc1)C(=O)CN1C(=O)NC2(CCCC2)C1=O	5.8	-1.3	-0.9	-5.7	-2.9	1.2	.
COc1c2ccc(OCC/C(C)=C/C(=O)C=C(C)C)cc2nc2occc12	-17.3	2.4	-12.7	-11.2	-16.3	-10.4	.
Oc1ccc(C23CC4CC(CC(C4)C2)C3)cc1O	17.9	-1.4	0.5	-3.2	58.8*	4.3	81.1*
CCCCN1CC(=O)N2[C@@H]3c4cc(OC)ccc4OC[C@@H]3[C@H](C(=O)OCC)[C@]2(C)C1=O	-2.5	.	-0.7	3.5	5.8	-6.7	.
NS(=O)(=O)c1ccc(N=Nc2ccc(O)c3ncccc23)cc1	13.2	-11.8	-18.9	-7.8	51.8*	4.7	36.6*
Cc1cc(C)c(O)c(CN(C)Cc2cc(Cl)cc(Cl)c2O)c1	5.4	.	0.9	-9.9	62.5*	9.0	55.1*
SMILES	ABHD4 inh	PAD4 FP inh	TDP2 inh	TCR CD3 inh	HTRA1 inhibitor	SIAE inh	HTRA1 conf
Cc1ccc(Nc2nc(C)cs2)cc1	-0.3	-2.6	-0.3	7.4	2.6	3.4	.
c1ccc(-c2nnc(-c3ccccn3)nc2NC2CCCCC2)cc1	5.0	5.2	-4.9	0.1	65.0*	-1.3	80.1*
Cc1cc(C)c(O)c(-c2cc(C(=O)Nc3c(C)n(C)n(-c4ccccc4)c3=O)[nH]n2)c1	-5.9	-4.1	-7.7	0.7	3.5	-0.8	.
CC(C)Nc1oc(Cc2cccc3ccccc23)nc1C#N	-8.6	3.8	1.9	-1.4	-11.0	0.8	.
CCOC(=O)C1=NN(C(=O)c2ccc(C)cc2)C(O)(c2ccc(Cl)cc2)C1 (centres undefined)	10.1	-0.4	-13.3	-5.3	60.1*	1.4	72.0*
O=C(NO)c1cc(OCC(F)(F)F)ccc1OCC(F)(F)F	9.6	-1.7	-8.2	-2.8	9.7	2.5	.
CC(=O)Nc1ccc(S(=O)(=O)Nc2nc3ccccc3nc2Nc2cccc(O)c2)cc1	17.7	0.2	-3.0	1.6	5.2	3.2	.
CCCCC(=O)NC(c1ccc(C(C)C)cc1)c1ccc2cccnc2c1O (centres undefined)	13.3	-0.9	-5.8	-1.8	55.6*	8.7	53.3*
Cc1ccc(C(=O)Nc2ccc(N3CCN(C(=O)c4cccs4)CC3)cc2)c(Cl)c1	-0.8	-0.3	1.3	3.6	-1.8	-4.5	.
O=C(Oc1ccc(OC(=O)c2ccco2)c(S(=O)(=O)c2ccc(Br)cc2)c1)c1ccco1	.	3.1	.	.	42.2*	.	51.3*
COc1cc(C2Nc3cccc4cccc(c34)N2)cc(OC)c1O	-2.0	1.9	0.7	-0.5	38.5*	46.7*	35.3
N#Cc1c(N)[nH]c2ccc(Sc3ccccc3)cc12	13.5	.	-13.3	5.3	41.0*	9.1	32.9
CCCc1n[nH]c2c1C(=O)C(C(=O)OC)C(C)(C)C2 (centres undefined)	5.3	-1.4	11.5	-4.1	6.7	0.0	.
COc1c(Br)cc(/C=N/n2c(-c3ccccc3)n[nH]c2=S)c(O)c1Br	25.3	-1.8	-4.1	9.7	74.5*	6.7	30.5
Cc1ccc(NC(=S)N/N=C/c2ccc([N+](=O)[O-])s2)cc1	3.3	-6.0	-17.1	-8.9	59.1*	7.7	59.2*
CCn1cnc2cc(NCc3ccc(N(C)C)cc3)ccc21	12.3	3.9	-3.3	-2.4	1.9	3.5	.
Cc1cc(C)c2nc(NNC(=O)c3ccc(S(=O)(=O)N4CCCCC4)cc3)sc2c1	15.1	1.0	-12.8	-3.3	48.7*	9.9	24.0
O=C(NN1C(=O)/C(=C/c2ccc(O)c(O)c2)SC1=S)c1ccccc1	-41.8	-49.0	-3.8	-64.9	-56.3	-97.5	.
CC(C)c1cc(C(C)C)c(S(=O)(=O)N2CCC(C(=O)NCC3COCCO3)CC2)c(C(C)C)c1 (centres undefined)	-6.1	.	-1.6	.	.	-0.7	.
Cc1cc(N2CCN(C(=O)c3ccco3)CC2)c2ccccc2n1	-1.3	-0.4	3.0	-1.4	4.4	5.0	.
Cc1ccnc(NCc2cc(Cl)cc(Cl)c2O)c1	-2.3	.	-0.7	-6.4	3.2	1.1	.
CN(C)c1ccnc2c[cH-]cc12.[Fe].c1ccc(-[c-]2[c-](-c3ccccc3)[c-](-c3ccccc3)[c-](-c3ccccc3)[c-]2-c2ccccc2)cc1 (centres undefined)	26.1	6.0	-2.5	5.3	36.8*	9.1	57.0*
